Experimental data reported in ChEMBL document CHEMBL1123361, “Syntheses and beta-adrenergic agonist and antiaggregatory properties of N-substituted trimetoquinol analogues” (J Med Chem, 1986).

Experiments:
[1] = species: Homo sapiens; test: Compound was evaluated for the inhibition of U-46,619-induced human platelet aggregation (Antiaggregatory activity); assay type: functional
In short: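 Washed human platelets (ACD blood from aspirin-free donors, apyrase-washed, resuspended in calcium-containing modified Tyrode's pH 7.4, 3×10^8/mL) preincubated with vehicle or drug 3 min at 37 °C, then challenged with the minimum U46619 dose (0.8-2.0 μM) giving maximal irreversible aggregation; turbidometric readout ≥2 min; IC50 from % inhibition vs log concentration plots; mean ± SEM, 3-4 donors.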

[2] = species: Homo sapiens; test: Compound was evaluated for the secretion of [14C]- Serotonin (Antisecretory activity); assay type: functional
In short: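 [14C]serotonin release measured in the same U46619-challenged washed human platelet samples as aggregation: supernatant radioactivity after 10000g 30 s spin, scintillation counting, relative to total after lysis; net U46619-evoked release as % of total; IC50 from % inhibition of maximal release vs log concentration; mean ± SEM, ≥3 preparations.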

[3] = biological target: Beta-1 adrenergic receptor (Cavia porcellus) (UniProt B0FL73)
Chain of Beta-1 adrenergic receptor (Cavia porcellus) (B0FL73 1-467): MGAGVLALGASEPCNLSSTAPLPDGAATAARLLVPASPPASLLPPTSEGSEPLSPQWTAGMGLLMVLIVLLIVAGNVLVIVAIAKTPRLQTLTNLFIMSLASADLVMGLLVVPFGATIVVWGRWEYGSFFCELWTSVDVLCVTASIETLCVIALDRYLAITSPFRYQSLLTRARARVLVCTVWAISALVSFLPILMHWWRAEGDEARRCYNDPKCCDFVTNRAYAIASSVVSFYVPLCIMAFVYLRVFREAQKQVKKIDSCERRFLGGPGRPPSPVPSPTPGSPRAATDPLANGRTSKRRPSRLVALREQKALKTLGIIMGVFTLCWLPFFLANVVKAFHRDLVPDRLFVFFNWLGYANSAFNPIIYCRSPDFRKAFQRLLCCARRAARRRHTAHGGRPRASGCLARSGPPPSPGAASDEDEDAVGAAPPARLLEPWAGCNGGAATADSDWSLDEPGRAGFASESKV

[4] = biological target: Beta-2 adrenergic receptor (Cavia porcellus) (UniProt Q8K4Z4)
Chain of Beta-2 adrenergic receptor (Cavia porcellus) (Q8K4Z4 whole entry, looked up): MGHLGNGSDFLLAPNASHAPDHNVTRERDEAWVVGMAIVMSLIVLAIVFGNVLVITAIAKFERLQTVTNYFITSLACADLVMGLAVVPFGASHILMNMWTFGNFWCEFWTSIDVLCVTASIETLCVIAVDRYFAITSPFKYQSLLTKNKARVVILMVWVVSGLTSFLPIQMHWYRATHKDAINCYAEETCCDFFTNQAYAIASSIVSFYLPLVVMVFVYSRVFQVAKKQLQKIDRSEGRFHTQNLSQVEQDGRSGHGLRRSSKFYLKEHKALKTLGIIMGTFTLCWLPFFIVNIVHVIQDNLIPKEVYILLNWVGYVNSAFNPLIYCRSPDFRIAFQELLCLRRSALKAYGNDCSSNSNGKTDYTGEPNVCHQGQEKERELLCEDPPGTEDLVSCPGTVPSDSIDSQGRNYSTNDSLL

Row | SMILES | IC50 [1] [µM] | IC50 [2] [µM] | pD2 [3] | pD2 [4]
1 | COc1cc(C[C@@H]2NCCc3cc(O)c(O)cc32)cc(OC)c1OC | 19.3 | 24.5 | 7.26 | 7.23
2 | COc1cc(CC2c3cc(O)c(O)cc3CCN2Cc2ccccc2)cc(OC)c1OC (stereo not drawn) | 21.2 | 96.5 | 4.34 | 5.34
3 | COc1cc(CC2c3cc(O)c(O)cc3CCN2CCCl)cc(OC)c1OC (stereo not drawn) | 86.6 | 162 | 4.88 | 5.34
4 | COc1cc(CC2c3cc(O)c(O)cc3CCN2CCO)cc(OC)c1OC (stereo not drawn) | 71.6 | 116 | 5.35 | 5.73
5 | COc1cc(CC2NCCc3cc(O)c(O)cc32)cc(OC)c1OC (stereo not drawn) |  |  | 7.1 | 6.96
6 | COc1cc(CC2c3cc4c(cc3CCN2CCCl)OS(=O)O4)cc(OC)c1OC (stereo not drawn) | 64.2 | 166 | 5.24 | 5.58
7 | COc1cc(CC2c3cc(O)c(O)cc3CCN2C)cc(OC)c1OC (stereo not drawn) |  |  | 5.89 | 6.05
8 | COc1cc(C[C@H]2NCCc3cc(O)c(O)cc32)cc(OC)c1OC | 0.71 | 0.55 | 5.58 | 5.63
